# Screening results (PubChem)
# IMP-1 inh: IMP-1 metallo-beta-lactamase inhibitors, primary screen, biochemical, epi-absorbance readout, Pseudomonas aeruginosa enzyme; inhibition, % at 5.6 µM; purified IMP-1, nitrocefin hydrolysis, epi-absorbance fluorescence; 290,000 tested, 0.45% active;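 active = inhibition above the mean plus 3 SD of all compounds in the same screening run, cut at about 4.5% in these data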;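 note: 0% = IMP-1 with DMSO and 100% = DMSO wells lacking enzyme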
#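 System: Purified IMP-1 | Read-out basis: Percent enzyme inhibition | Controls: IMP-1 with DMSO as 0%, enzyme-free DMSO as 100% | Replicates: One well per compound | Doses: 5.6 µM nominal single concentration | Detection: Epi-absorbance fluorescence, 480 nm excitation, 530 nm emission | Incubation: 25 °C, 15 min preincubation, 25 min reaction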
# eIF4H inh: human eIF4H binding inhibitors, primary screen, translation initiation inhibitor project, biochemical, uHTS, fluorescence polarization; AID 2012, 2009; inhibition, % at 35 µM; Eukaryotic translation initiation factor 4H (Homo sapiens), Q15056; 290,000 tested, 0.94% active; eIF4H fluorescence polarization binding assay;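 note: calls also rest on retests at 20 µM and on dose response follow-up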
# MLLE-PAM2 inh: inhibitors of PABP1 MLLE–PAM2 peptide binding, primary screen, biochemical, fluorescence polarization, FITC-PAM2, GST-MLLE; Polyadenylate-binding protein 1 (Homo sapiens), P11940; inhibition, % at 20 µM; 360,000 tested, 0.36% active; in the data active = inhibition above about 35%, passing the limit was not always enough;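 note: plate controls were DMSO wells with GST-MLLE for no effect and wells lacking GST-MLLE protein for full effect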
# VIM-2 inhibitor: VIM-2 metallo-beta-lactamase inhibitors, primary screen, biochemical, epi-absorbance readout, Pseudomonas aeruginosa enzyme. purified VIM-2, nitrocefin hydrolysis, epi-absorbance fluorescence. inhibition, % at 5.6 µM. 290,000 tested, 0.89% active. AID 1527, 2009;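 active = inhibition above the mean of all tested compounds plus 3 SD, cutoff set per screening run, cut at about 7.5% in these data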;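 note: red hydrolysis product quenches plate fluorescence so inhibitors raise well fluorescence; 0% = enzyme with DMSO and 100% = DMSO without enzyme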
# PABP FP inh: PABP poly(A) RNA binding inhibitors, primary screen, biochemical, fluorescence polarization, uHTS | Polyadenylate-binding protein 1 (Homo sapiens), P11940 | calls only at 35 µM | 290,000 tested, 1% active | AID 2014, 2009;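 note: calls also rest on retests at 20 µM and on dose response follow-up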
# * hit, by the source's call; i = inactive; ? = inconclusive; . = not tested or not shown; + = active, no number. This is a sample that favours compounds with a hit; in the whole collection about 2.2% have one here. Unless noted, the rule behind the calls is not given here.
SMILES,IMP-1 inh,eIF4H inh,MLLE-PAM2 inh,VIM-2 inhibitor,PABP FP inh
O=C1N(C2CCCC2)C[C@@H]2C[C@@H](c3cn[nH]c3-c3ccc(Cl)cc3)N3CCC[C@@]123,-2,4,-6,-3,+
O=C(COc1cc(Cl)ccc1Cl)Nc1ccc2c(c1)CCC2,-3,64*,-12,-1,+
O=C1/C(=C/C=C/c2ccco2)SC(=S)N1c1ccc(O)cc1,1,80*,-46,0,+
Cc1cc(=O)[nH]c2ccc(S(=O)(=O)NC3CCCCC3)cc12,-1,-1,-3,-4,i
Cc1c(OCC(=O)N2C[C@H]3C[C@@H](C2)c2cccc(=O)n2C3)ccc2c3c(c(=O)oc12)CCCC3,-3,-10,7,6,i
Cc1nc2cc(-c3ccsc3-n3c(C)ccc3C)[nH]n2c(=O)c1Cl,-2,85*,4,1,+
CCN1CCN(C(=O)c2cc3c(-c4ccc(Cl)cc4)nn(C)c3s2)CC1,0,-11,-14,11*,i
COc1ccc(C2=[N+](C)CCn3cccc32)c(OC)c1,7.2*,0,-138,3,i
Cc1nc(-c2ccccn2)nc(SCC(=O)N2CCOCC2)c1Cl,-5,-12,16,5,i
Cc1nc2ccccc2c2oc(C(=O)N3CCC(N4CCCCC4)CC3)cc12,0,2,-18,60*,i
Cc1ccc(S(=O)(=O)N2C(=S)SCC2(C)C)cc1,5.4*,0,.,-1,i
CC(=O)c1ccc(NC(=O)c2cccc(N3C(=O)c4ccccc4C3=O)c2)cc1,7.7*,20,-26,0,i
O=C(O)c1cccc(-c2ccc(/C=N/NC(=O)C3COc4ccccc4O3)o2)c1 (stereo unspecified),-3,72*,-5,-3,i
N#Cc1c(=O)c2nc(NCCCO)ncc2n2c(=O)c3ccccc3[nH]c12,-1,78*,16,-2,+
O=C(O)c1cccc(N2C(=O)c3cccc4c(Cl)ccc(c34)C2=O)c1,-3,8,10,0,i
Cc1cc(=S)nc(-c2ccccn2)[nH]1,-1,15,23,11*,i
COc1cc2ccccc2cc1C(=O)Nc1sc2c(c1C(N)=O)CCN(C(C)C)C2,7.1*,-14,-85,3,i
Cc1onc(-c2c(F)cccc2Cl)c1C(=O)OCC(=O)NC(c1ccccc1)c1ccccc1,-2,-2,-9,-1,i
O=C1COc2ccc(C(=O)CSc3nnc(Cc4cccs4)n3-c3ccccc3)cc2N1,-1,-1,0,2,i
S=c1[nH]nc(-c2ccccc2Cl)n1CC1CCCO1 (stereo unspecified),-3,-8,-15,2,i
CSc1ccc(C=NNc2ccc(S(=O)(=O)Nc3ccccc3C(=O)O)cc2[N+](=O)[O-])cc1,.,.,-6,.,.
CC(C)CSC1=NSC2=NC(=O)/C(=C\c3cccs3)C(=N)N12,-3,51*,-26,-2,i
CCOC(=O)N1CCC(NC(=O)c2cc3c(=O)n(C)c4ccccc4c3n2C)CC1,-3,-8,12,5,i
COc1ccc(C(CC(=O)N2CCOCC2)c2c(OC)cc(OC)c3c(-c4ccccc4)cc(=O)oc23)cc1 (stereo unspecified),.,93*,2,.,+
O=C(N/N=C/c1cn(Cc2cccc(F)c2)c2ccccc12)c1cc(O)cc(O)c1,-1,100*,-9,-1,+
SMILES,IMP-1 inh,eIF4H inh,MLLE-PAM2 inh,VIM-2 inhibitor,PABP FP inh
CC(=O)Nc1ccc(C2=NNC(=NCC3CCCO3)SC2)cc1 (stereo unspecified),-7,-4,-22,-4,i
O=C(NC1CC1)C1=C[C@@H](c2csc3ccccc23)C[C@@H](OCCCCO)O1,.,4,-4,.,i
Cn1c(=O)cc(SCC(=O)N2CCN(c3ccccn3)CC2)c2ccccc21,-4,0,0,-2,i
Cc1ccnc(NC(=O)Cn2cc([N+](=O)[O-])cn2)c1,-2,-5,9,-2,i
O=[N+]([O-])c1cc([N+](=O)[O-])c2cc3ccccc3nc2c1,-2,22,45*,3,i
O=c1[nH]c2ccc(NC(=S)Nc3ccc(Cl)cc3Cl)cc2[nH]1,-4,1,35,-3,i
CC/C(=C/c1sc2ccc(C)cc2[n+]1CCCS(=O)(=O)[O-])SC,-2,0,.,-5,i
CCCOc1ccc(-c2c(C(=O)N/N=C/C3CCCCC3)nnn2-c2nonc2N)cc1,-2,3,6,-2,i
CCc1cc2c(cc3c(=O)n(CC(=O)N4CCN(c5ccccn5)CC4)nc(CC)n32)s1,2,-2,1,-1,i
CC(=O)c1cccc2c1OC(C)C(=O)N2Cc1ccc(Cl)cc1 (stereo unspecified),.,.,5,.,.
CCOC(=O)C(=O)Nc1ccc(S(=O)(=O)Nc2nccs2)cc1,-3,-5,-1,-1,i
CCC(=O)Nc1sc2c(c1C(N)=O)CCC2,-4,-6,4,0,i
Cc1ccc(NC(=O)CN2C(=O)S/C(=C\c3cccn3-c3cccc(C(=O)O)c3)C2=O)c(C)c1,-2,91*,7,-3,+
CC(C)(C)OC(=O)NCCCCCNC(=O)c1[nH]cnc1C(=O)N[C@@H](Cc1ccccc1)C(=O)OCc1ccccc1,-4,109*,-5,-3,+
COC(=O)c1ccc(NC(=O)c2ccc(NC(=O)c3ccco3)cc2)cc1,4.7*,-2,-94,2,i
CC(=O)Nc1cccc(-c2ccnc3c2CC(C)(C(=O)Nc2cccnc2)O3)c1 (stereo unspecified),.,.,2,.,.
CCOC(=O)Cc1nnc(NC(=O)CSc2nc3ccccc3[nH]2)s1,-4,0,-4,-5,i
O=C(CCCCCNC(=O)N1CCn2c1nc1ccccc12)N[C@H](C(=O)O)c1ccccc1,-3,4,9,-3,i
COc1ccc(C)cc1-n1nnnc1SCn1nnc2ccccc2c1=O,-3,2,46*,-3,i
CC(C)SCC(=O)Nc1ncc2c(n1)-c1ccccc1CC2,-3,76*,-33,-3,i
Cc1cc(N/N=C/c2ccc(N(C)C)cc2)c2ccccc2n1,-3,-13,-5,4,i
CC(=O)c1ccc(NC(=O)c2ccc(NC(=O)c3ccco3)cc2)cc1,19*,-20,-147,3,i
O=C(O)CC/C(=C\c1cccc(NC(=O)c2ccccc2Cl)c1)c1nc2ccccc2s1,-1,58*,-5,0,+
CCOc1ccc(NCc2cc3cc(OC)ccc3[nH]c2=O)cc1,-4,35*,4,-3,+
